TRPC4 block: blocks the mouse TRPC4 cation channel | Q9QUQ5 | HEK293 TRPC4beta/mu-opioid, DAMGO-evoked Fluo4 calcium flux; stronger effect = lower value | B-score at 10 µM | 300,000 compounds, 0.39% hits | AID 2247;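 active = B-score over 3 SD under the library average, no early fluorescence shift, positive overall ratio signal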
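System: stable TRPC4beta/mu-opioid receptor HEK293 cells; Dosing: single-point compound dosing; Measured by: Fluo4 Ca2+ flux fluorescence; Read-out basis: per-well B score of integrated baseline-normalized Fluo4 ratio.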
TRPC4 agonist: activators of mouse TRPC4 channel | Q9QUQ5 | HEK293 TRPC4beta/mu-opioid, Fluo4 calcium fluorescence; stronger effect = higher value | B-score at 10 µM | 310,000 compounds, 0.49% hits;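 active = B-score above 5 SD of library B-scores, and initial fluorescence ratio not above library mean plus 5 SD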;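 note: positive B-score marks a calcium rise read as TRPC4 activation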
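Assay system: HEK293 cells stably co-expressing mouse TRPC4beta and mu-opioid receptor / Timing: Fluo4 dye loading 45 min at room temperature, 110 s recording / Signal: Fluo4 calcium-sensitive dye fluorescence, kinetic, 1 Hz baseline / Read-out: integrated baseline-normalised fluorescence ratio, converted to per-well B score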
TRPC6 inhibitor: mouse TRPC6 channel inhibition; Q61143; HEK293-TRPC6, membrane potential dye, ACh-evoked depolarization; stronger effect = lower value; B-score at 10 µM; 310,000 compounds, 1.1% hits; AID 2553;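 active = B-score under library mean minus 3 SD, initial fluorescence not abnormally high, positive integrated signal ratio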;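 note: B-score derived from integrated fluorescence ratio over the kinetic read; more negative B-score means stronger inhibition of depolarization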
TRPC6 activator: activates the mouse TRPC6 cation channel; Q61143; HEK293-TRPC6 membrane potential dye fluorescence; stronger effect = higher value; B-score at 10 µM; 310,000 compounds, 0.13% hits;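 active = B-score of the integrated fluorescence ratio above library mean plus 3 SD, and starting fluorescence ratio within library mean plus 5 SD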;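 note: higher score means more depolarization so channel activation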
TRPC4 potent: allosterically enhances the mouse TRPC4 cation channel | Q9QUQ5 | HEK293 TRPC4beta/mu-opioid, DAMGO EC20, Fluo-4 Ca2+ flux; stronger effect = higher value | B-score at 10 µM | 310,000 compounds, 0.42% hits | AID 2227;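 active = B-score of calcium response area above 5 SD of library B-scores, with initial fluorescence ratio within 5 SD of library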;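 note: B-score of integrated fluorescence ratio over time as area under calcium response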
DNA FID counter: counter-screen for HCV NS3 helicase inhibitors: DNA intercalator displacement | DNA fluorescent intercalator displacement, fluorescence | inhibition, % at 7.9 µM | 290,000 compounds, 0.17% hits; in the data active = inhibition above about 37%;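 note: 0% = vehicle and 100% = reference compound; higher means more ethidium bromide displaced from hairpin DNA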
TRPC4 spec 2: mouse TRPC4 off-target activity of TRPC6 inhibitors, second screen; HEK293 TRPC4/MOR, membrane potential dye fluorescence; channel activated by saturating DAMGO dose; 920 compounds, 42% hits; shares compounds with TRPC6 inhibitor; inhibition, % at 10 µM; AID 2776;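 active = compounds whose fluorescence signal differed from control wells by over 3 SD, either direction, in both duplicate plates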
TRPC4 spec: mouse TRPC4 off-target activity of TRPC6 inhibitors. shares compounds with TRPC6 inhibitor. HEK293 TRPC4/mu-opioid, membrane potential fluorescence. activity change, negative = inhibition, % at 10 µM. 920 compounds, 61% hits;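 active = rise or fall in signal beyond 3 SD of buffer-only wells in both replicate plates, either sign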;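 note: integrated kinetic ratio of fluorescence range over baseline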
HEK293 MPD ctr 2-1: second check of TRPC6 inhibitor effects in parental HEK293 cells; shares compounds with TRPC6 inhibitor; parental HEK293 membrane potential dye fluorescence; maximal acetylcholine challenge after compound addition; signal change vs control, % at 10 µM; 920 compounds, 31% hits;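 active = membrane potential signal moving either way by over 3 SD of the maximum-effect control, in both duplicate plates, meaning non-specific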
HEK293 MPD ctr-1: checks TRPC6 inhibitor effects in parental HEK293 cells; shares compounds with TRPC6 inhibitor; parental HEK293 membrane potential dye fluorescence; membrane potential signal change, % at 10 µM; 920 compounds, 60% hits; AID 2780;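 active = membrane potential signal shifting up or down by more than 3 SD of buffer-only wells, on both duplicate plates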
HEK293 MPD ctr-2: parental HEK293 nonspecific activity of TRPC6 modulators; membrane potential signal change, % at 10 µM; membrane potential dye fluorescence; AID 488924; 2,400 compounds, 51% hits; shares compounds with TRPC6 inhibitor;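 active = membrane potential signal moves up or down beyond 5 SD from buffer-only wells, on both duplicate plates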
HEK293 MPD ctr 2-2: second counter-screen for TRPC6 modulators: effect in parental HEK293 cells. 2,400 compounds, 14% hits. shares compounds with TRPC6 inhibitor. membrane potential dye fluorescence; after compound, maximal acetylcholine stimulation. inhibition, % at 10 µM. AID 488926;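 active = membrane potential signal drops by more than 5 SD from the mean control signal, in both duplicate plates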;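 note: plate controls were acetylcholine ECmax control wells for no effect and buffer only wells for full effect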
TRPC4/MOR mod: selectivity of TRPC6 modulators against mouse TRPC4; 2,400 compounds, 69% hits; percent change from control (negative = decrease, positive = increase), % at 10 µM; AID 488927; HEK293 TRPC4/mu-opioid, membrane potential fluorescence; shares compounds with TRPC6 inhibitor;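 active = membrane potential signal moved up or down beyond 5 SD of buffer control wells, in both duplicate plates, actives on both sides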;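 note: plate controls were assay buffer wells for no effect and DAMGO maximal-effect wells for full effect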
TRPC4 ctr inh 2: mouse TRPC4 off-target activity of TRPC6 modulators, second screen | inhibition, % at 10 µM | HEK293 TRPC4/mu-opioid, membrane potential dye fluorescence; stimulated with maximal-effect DAMGO | shares compounds with TRPC6 inhibitor | 2,400 compounds, 55% hits;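 active = drop in membrane potential signal beyond 5 SD of the control wells in both duplicate plates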;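 note: TRPC4 counter screen for TRPC6 hits run under conditions tuned for TRPC6 not TRPC4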
TRPC6 block conf: mouse TRPC6 inhibitor confirmation | shares compounds with TRPC6 inhibitor | HEK293-TRPC6, membrane potential dye, ACh-evoked depolarization | inhibition, % at 10 µM | 3,300 compounds, 43% hits;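 active = fluorescence ratio falls more than 5 SD below the full-stimulation control mean, in both duplicate runs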;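 note: integrated fluorescence ratio of peak minus minimum over baseline after agonist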
TRPC6 act conf: confirmation of mouse TRPC6 activators; activation, % at 10 µM; HEK293-TRPC6 membrane potential dye fluorescence, FDSS; AID 488961; 2,800 compounds, 11% hits; shares compounds with TRPC6 inhibitor;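 active = ratio signal rise beyond 5 SD above unstimulated control wells' mean, seen in both duplicate runs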;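 note: plate controls were buffer EC0 wells for no effect and acetylcholine ECmax response for full effect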
Starred values were filed as active, the others as inactive; i = inactive; nt = not tested or not shown. Rows were chosen to be rich in hits. Some 2.3% of all compounds tested hit in one or more screens of this group.

SMILES	TRPC4 block	TRPC4 agonist	TRPC6 inhibitor	TRPC6 activator	TRPC4 potent	DNA FID counter	HEK293 MPD ctr-2	HEK293 MPD ctr 2-2	TRPC4/MOR mod	TRPC4 ctr inh 2	TRPC6 block conf	TRPC6 act conf	others
CCCCC(=O)NC(c1ccc(Cl)cc1Cl)c1ccc2cccnc2c1O (configuration not stated)	i	i	-5.17*	i	i	-21.6	-154.0%*	i	-29.5%*	i	i	i
COCCCNC(=O)c1cc(Sc2ccc(F)cc2)nc2ccccc12	i	i	i	i	i	-18.8	nt	nt	nt	nt	nt	nt
CC1CCN(CC(C)CNC(=O)c2cc(-c3ccccn3)nc3ccccc23)CC1 (configuration not stated)	i	i	-8.58*	i	i	11.0	nt	nt	nt	nt	i	i	TRPC4 spec 2=70.0%*;TRPC4 spec=i;HEK293 MPD ctr 2-1=208.5%*;HEK293 MPD ctr-1=i
COc1cccc(-c2nn(-c3ccccc3)cc2CO)c1	i	i	i	i	i	-13.0	nt	nt	nt	nt	nt	nt
O=C(Nc1ccc(F)cc1)c1ccccc1Oc1ccc(C(F)(F)F)cc1[N+](=O)[O-]	i	i	-5.34*	i	i	-8.2	i	i	i	35.0%*	i	i
COc1ccc(C(=O)NC(=S)N(CCC(C)C)c2c(N)n(Cc3ccccc3)c(=O)[nH]c2=O)cc1	i	i	-5.52*	i	i	-35.8	i	i	i	i	i	i
CC(C)(C)C(=O)CNS(=O)(=O)c1ccc(S(=O)(=O)NC2CC2)cc1	i	i	i	i	i	-7.1	nt	nt	nt	nt	nt	nt
O=C(c1ccc(OC2CCN(Cc3ccc(C(F)(F)F)cc3)CC2)cc1)N1CCCCC1	i	i	-6.28*	i	i	19.4	126.0%*	i	i	43.5%*	66.5%*	nt
CN(C)C/C=C/C(O)(c1ccccc1)c1ccccc1	i	i	-7.59*	i	i	-0.8	nt	nt	nt	nt	60.6%*	i	TRPC4 spec 2=i;TRPC4 spec=i;HEK293 MPD ctr 2-1=i;HEK293 MPD ctr-1=1.3%*
COc1cc(/C=C/[N+](=O)[O-])ccc1OC(=O)/C=C/c1ccc(F)cc1	i	i	i	i	i	-4.8	nt	nt	nt	nt	nt	nt
Cc1ccc(S(=O)(=O)NNc2ccccc2)cc1	i	i	i	i	i	3.1	nt	nt	nt	nt	nt	nt
CCOC(=O)c1cc(-c2ccccc2)nc2nc(N(CC)CC)sc12	i	i	i	i	i	-22.4	nt	nt	nt	nt	nt	nt
COc1cccc2c(C)cc(N3CCCCCC3)nc12	i	i	-9.41*	i	i	7.1	-262.0%*	i	-47.0%*	86.0%*	46.5%*	i
C=CCN(C(=O)Nc1ccc(OC)cc1)c1nnc(-c2ccncc2)s1	i	i	i	i	i	-26.4	nt	nt	nt	nt	nt	nt
COc1ccc(C2=Nn3c([n+](C)c4ccccc43)SC2)cc1	i	i	-7.09*	i	i	21.7	nt	nt	nt	nt	108.8%*	i	TRPC4 spec 2=65.5%*;TRPC4 spec=-20.1%*;HEK293 MPD ctr 2-1=-35.5%*;HEK293 MPD ctr-1=-338.0%*
CN1CCN(C2CCN(S(=O)(=O)c3ccc(C(C)(C)C)cc3)CC2)CC1	i	i	i	13.4*	i	7.7	193.0%*	i	32.5%*	i	i	104.0%*
O=C(CCN1CCCCC1)c1ccccc1	i	i	i	i	i	0.6	nt	nt	nt	nt	nt	nt
CC(=O)c1ccc(Nc2c3c(nc4ccccc24)CCCC3)cc1	i	i	i	i	i	4.4	nt	nt	nt	nt	nt	nt
CCCCNC(=O)N1CCc2[nH]c3ccccc3c2C1	i	i	-6.13*	i	i	-5.5	i	i	i	i	72.0%*	nt
O=C(c1cccc([N+](=O)[O-])c1)N1CC2C3C=CC(C3)C2C1 (configuration not stated)	i	i	i	i	i	-0.4	nt	nt	nt	nt	nt	nt
Cc1ccc(S(=O)(=O)N[C@H](C(=O)N2CCC(C(=O)N[C@@H](CC(=O)O)C(=O)O)CC2)C(C)C)cc1	i	i	i	i	i	0.3	nt	nt	nt	nt	nt	nt
CCCCn1c(N)c(N(CC)C(=O)c2cccc(S(=O)(=O)N3CCN(C)CC3)c2)c(=O)[nH]c1=O	i	i	i	i	i	nt	nt	nt	nt	nt	nt	nt
CS(=O)(=O)N1CCC(C(=O)Nc2ccc(F)cc2F)CC1	i	i	-6.35*	i	i	-5.1	i	i	12.0%*	i	i	nt
Cc1nnc2sc(-c3ccncc3)nn12	i	i	i	i	i	3.4	nt	nt	nt	nt	nt	nt
CCN(CC)CC(=O)Nc1cc(N(C)C)nc2ccccc12	i	i	-7.51*	i	i	49.4*	nt	nt	nt	nt	68.2%*	i	TRPC4 spec 2=70.0%*;TRPC4 spec=-25.2%*;HEK293 MPD ctr 2-1=3.0%*;HEK293 MPD ctr-1=-474.0%*
O=S(=O)(/N=C(/Nc1cccc2ccccc12)c1ccc(F)cc1)c1ccccc1	i	i	i	i	i	-30.2	nt	nt	nt	nt	nt	nt
Cc1cc(/C=C2\NC(=S)N(C)C2=O)ccc1N1CCCC1	i	49*	i	33.8*	i	0.0	i	i	132.0%*	i	i	33.0%*
COc1c(Cl)cnn(-c2ccc(Cl)c(Cl)c2)c1=O	i	i	i	i	i	-0.6	nt	nt	nt	nt	nt	nt
Cc1ccc(S(=O)(=O)N2CCN(C(=O)Cc3ccc4c(c3)OCCO4)CC2)cc1C	i	i	-6.08*	i	i	-29.8	i	i	i	i	i	i
